These results are taken from publication PMC8313742 (Molecular Metabolism, 2021).

The test system of test [1] is obese male Sprague Dawley rats (HFD). Description: Acute gastric emptying rate. Format: in vivo, rat. The settings on record: plasma acetaminophen, n = 8. The gist of the method: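 Obese HFD-fed male Sprague Dawley rats were fasted overnight, then given s.c. test compound plus oral glucose bolus and acetaminophen at time 0. Tail-vein EDTA blood was taken at 0, 30, 60, 120 and 240 min. Plasma acetaminophen by ELISA served as gastric emptying estimate, expressed as % of vehicle. n = 8. One-way ANOVA/Tukey at 60 and 240 min; Kruskal–Wallis/Dunn at 30 and 120 min.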

Test [2] deals with Zucker diabetic fatty (fa/fa; ZDF) rats. Briefly: 8-week intervention study in ZDF rats. Format: in vivo, rat. The settings on record: for HbA1c levels compared to vehicle / OGTT blood glucose iAUC compared to vehicle: KBP-066 […] q.d.; for HbA1c levels compared to vehicle: KBP-066A 1.5 and 3 nmol/kg q.3.d.; for vehicle-corrected reduction in HbA1c at the end of the study: dose not given; for OGTT blood glucose iAUC compared to vehicle: OGTT 1 g/kg after seven weeks, KBP-066A 0.75 and 3 nmol/kg q.3.d.; for tAUC, BW / tAUC, FI / Epididymal AT / Inguinal AT / Perirenal AT: n = 10, mean ± SEM; for Epididymal AT / Inguinal AT / Perirenal AT: study end.

The subject of another test is AMY3R cell line. Format: binding, human. The settings on record: competition with […] 125I-sCT, AMY3R cells, triplicates.
In test [3] the target is T1, Amylin 3 receptor (AMY3R; CHO K1 CALCR RAMP3) (Homo sapiens, UniProt O60896+P30988).
T1 sequence (P30988 25-474): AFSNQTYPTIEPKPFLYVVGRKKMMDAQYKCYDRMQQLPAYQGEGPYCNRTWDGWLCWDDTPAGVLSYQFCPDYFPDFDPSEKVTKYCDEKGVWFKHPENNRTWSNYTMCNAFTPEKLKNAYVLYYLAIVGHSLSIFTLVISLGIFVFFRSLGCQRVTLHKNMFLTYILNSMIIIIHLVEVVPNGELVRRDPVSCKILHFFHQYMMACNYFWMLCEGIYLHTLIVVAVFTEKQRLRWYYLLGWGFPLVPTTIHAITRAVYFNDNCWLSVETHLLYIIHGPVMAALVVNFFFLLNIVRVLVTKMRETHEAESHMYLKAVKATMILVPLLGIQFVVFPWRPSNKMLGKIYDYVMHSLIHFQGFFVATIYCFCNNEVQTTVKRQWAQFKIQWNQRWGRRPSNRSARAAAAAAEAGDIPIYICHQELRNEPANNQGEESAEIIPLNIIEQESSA
T1 sequence (O60896 24-148 partner): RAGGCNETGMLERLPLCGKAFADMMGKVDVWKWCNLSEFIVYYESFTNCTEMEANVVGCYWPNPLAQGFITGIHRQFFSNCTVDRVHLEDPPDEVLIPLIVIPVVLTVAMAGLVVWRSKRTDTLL
Briefly: PathHunter β-arrestin recruitment reporter assay, amylin receptor. Format: cell-based. To be noted: 10% FBS (Table S1). On the technique in general: Arrestin recruitment assays detect the binding of arrestin to an activated receptor.

Test [4] concerns obese male Sprague Dawley rats (HFD). Description: Acute food intake and body weight after single s.c. injection. To be noted: HFD SD rats; for body weight change after single injection: single s.c. 3 nmol/kg, 96-hour profile, n = 4. Format: in vivo, rat. The gist of the method: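 Male Sprague Dawley rats on 60 kcal% fat diet from 5–6 weeks of age were used when obese (>500 g). They were allocated by body weight and given a single s.c. injection at time 0. Food intake and body weight were recorded daily for 96–144 h. tAUC (0–96 h) was calculated. n = 4–10 per group. One-way ANOVA with Tukey versus vehicle; mean ± SEM.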

A further test relates to HFD Sprague Dawley rats. Description: Chronic 4-week study in high-fat diet-fed Sprague Dawley rats. Format: in vivo, rat. The settings on record: for tAUC, BW / tAUC, FI / Epididymal AT / Inguinal AT / Perirenal AT: 4 weeks, n = 6, mean ± SEM; for Epididymal AT / Inguinal AT / Perirenal AT: study end. The gist of the method:
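Male Sprague Dawley rats fed 60 kcal% fat diet from 5–6 weeks old for 20 weeks were randomized by body weight (n = 6). Dosing was s.c. saline or test compound q.3.d. for 4 weeks. Body weight and food intake were taken daily, and tAUC calculated. Terminal OGTT (2 g/kg, 4 mL/kg p.o.) was run after 14-h fast, 24 h post-dose, with glucose iAUC. Epididymal, perirenal and inguinal fat were weighed.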

The mark [5] stands for this setting: 0.75 nmol/kg s.c. q.3.d., 8 weeks.
Setting [6] is: single s.c. 36 nmol/kg, n = 6-10.

For the substance “Ac-CSNLSTCXLGRLSQDLHRLQTYPKTDVGANAP-NH2 [KBP-066]”, the “gastric emptying rate at 30 min” value in test [1] ([…] s.c., overnight fasted rats) was “reduced the gastric emptying rate”. Moreover, in test [1] (both doses 0.75 and […] s.c.), the “gastric emptying rate at 60 and 120 min” value is “significantly did so”. Also, in test [2] (8 weeks), the “HbA1c levels compared to vehicle” value is “significantly improved” and the “vehicle-corrected reduction in HbA1c at the end of the study” value amounted to 31%. For the same substance, the “OGTT blood glucose iAUC compared to vehicle” value in test [2] is “significantly reduced”. Moreover, the “change of IC50 in 2% HSA compared to 0.01% HSA” value with AMY3R cell line is given as “not affected by the difference in HSA concentration”. Moreover, the “fold lower EC50 than KBP-066A for the AMYR” value in test [3] was “eight-fold”. Further, in test [4], the “body weight change after single injection” value is “completely returned to the baseline after 72 h”.
On to “Ac-CSNLSTCXLGKLSQDLHRLQTYPKTDVGANAP-NH2 [KBP-066A]”, for which the “effect on fasting blood glucose levels” value in test [2] (0.75 nmol/kg q.3.d. (lowest dose), 8 weeks) is “minor”. Besides, in test [2] (setting [5]), the “tAUC, BW” value was 6180 ± 67 g∗days^−1; the “tAUC, FI” value is 3815 ± 135∗∗¤ g∗days^−1; the “Epididymal AT” value worked out at 3.7 ± 0.1 g; the “Inguinal AT” value is 4.8 ± 0.4 g. Moreover, the “Perirenal AT” value in test [2] (setting [5]) is on record as 6.0 ± 0.3 g. Further, the “fasting blood glucose levels (tAUC) compared to KBP-066 q.d.” value in test [2] (3 nmol/kg q.3.d. (highest dose), 8 weeks) is “significantly improved”. Besides, in test [2] (3 nmol/kg s.c. q.3.d., 8 weeks), the “tAUC, BW” value turned out to be 6409 ± 122 g∗days^−1; the “tAUC, FI” value is given as 2898 ± 61∗∗∗ g∗days^−1; the “Epididymal AT” value was found to be 4.7 ± 0.2 g; the “Inguinal AT” value was found to be 6.3 ± 0.7 g. The “Perirenal AT” value in test [2] (3 nmol/kg s.c. q.3.d., 8 weeks) was found to be 6.7 ± 0.4 g. Also, the “plasma insulin (tAUC) compared to KBP-066 q.d.” value in test [2] (8 weeks, 3 nmol/kg q.3.d.) is “significantly preserved plasma insulin at higher levels”. Also, in test [2] (8 weeks), the “HbA1c levels compared to vehicle” value was “significantly improved” and the “vehicle-corrected reduction in HbA1c at the end of the study” value is on record as 46%. Further, the “OGTT blood glucose iAUC compared to vehicle” value in test [2] is recorded as “significantly reduced”. In addition, the “change of IC50 in 2% HSA compared to 0.01% HSA” value with AMY3R cell line is recorded as 100 fold. Besides, in the test on HFD Sprague Dawley rats (1 nmol/kg s.c. q.3.d.), the “tAUC, BW” value is 2584 ± 7∗∗∗ g∗days^−1; the “tAUC, FI” value is on record as 617 ± 10∗∗∗ g∗days^−1; the “Epididymal AT” value worked out at 4.4 ± 1.0 g; the “Inguinal AT” value came out at 2.8 ± 0.3 g. For the same substance, the “Perirenal AT” value with HFD Sprague Dawley rats (1 nmol/kg s.c. q.3.d.) was determined as 3.5 ± 0.9 g. Moreover, in the test on HFD Sprague Dawley rats (2 nmol/kg s.c. q.3.d.), the “tAUC, BW” value is listed as 2452 ± 6∗∗∗¤ g∗days^−1; the “tAUC, FI” value was 518 ± 6∗∗∗¤¤¤ g∗days^−1; the “Epididymal AT” value is reported as 3.9 ± 1.1 g; the “Inguinal AT” value is on record as 1.9 ± 0.5 g. In addition, in the test on HFD Sprague Dawley rats (2 nmol/kg s.c. q.3.d.), the “Perirenal AT” value is listed as 2.7 ± 0.7∗∗ g. Moreover, in the test on HFD Sprague Dawley rats (4 nmol/kg s.c. q.3.d.), the “tAUC, BW” value is recorded as 2458 ± 8∗∗∗ g∗days^−1; the “tAUC, FI” value is 532 ± 10∗∗∗¤¤ g∗days^−1; the “Epididymal AT” value was found to be 4.2 ± 1.2 g; the “Inguinal AT” value stood at 2.9 ± 1.4 g. Further, the “Perirenal AT” value with HFD Sprague Dawley rats (4 nmol/kg s.c. q.3.d.) is 2.8 ± 1.0∗∗ g. For the same substance, the “OGTT glucose iAUC compared to vehicle” value in the test on HFD Sprague Dawley rats (OGTT after four weeks, KBP-066A 1, 2, 4 nmol/kg q.3.d.) was “not statistically significant compared to vehicle”. Further, the “effect on food intake and body weight” value in test [4] (single s.c. 0.5 nmol/kg (lowest dose), n = 6-10) is reported as “only had a minor effect on both parameters”. Also, the “body weight change after single injection” value in test [4] was “still markedly reduced even 96 h post-injection”. In test [4] (setting [6]), the “duration of effect on body weight” value is on record as 144 h and the “duration of effect on food intake” value was found to be 120 h.
